In data set [1] the target is Carbonic anhydrase 2 (Mus musculus) (UniProt P00920). Kind of data set: Binding affinity to endogenously expressed carbonic anhydrase2 in Slc:ICR mouse using syreptavidin-horseradish peroxidase conjugate by Western blot analysis. A digest of the protocol: (§1)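 Male SPF Slc:ICR mice, 8 weeks old, received the biotin probe intravenously (100 µM in 0.5 mL PBS), and tail-vein blood was drawn at 4, 8 and 20 h. For ex vivo runs, EDTA-treated whole blood was diluted two-fold in PBS and held with 5 µM probe, ±500 µM EZA, at 35 °C for 20 h. Lysis used NP-40 buffer with 0.5 mM EZA, followed by 15% SDS-PAGE and PVDF blotting. Biotin was detected with SAv-HRP chemiluminescence; the membrane was reprobed with anti-mouse CAII plus anti-goat IgG-HRP.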
Background: A western blot detects proteins with antibodies after separation by electrophoresis.

Data set [2] has the same target. Kind of data set: Binding affinity to endogenously expressed carbonic anhydrase2 in Slc:ICR mouse using anti-mouse CA2 antibody by Western blot analysis. In outline: as §1
The target of data set [3] is Peptidyl-prolyl cis-trans isomerase FKBP1A (Homo sapiens) (UniProt P62942). The experiment in a line: Binding affinity to human FKBP12 in Jurkat cells at 11 uM after 24 hrs using anti-human FKBP12 antibody. Format: cell-based. As to conditions: 4 uM, in the assay text read “at 4 uM after 18 hrs” for “at 11 uM after 24 hrs”.
Data set [4] has as its system Jurkat. The experiment in a line: Cytotoxicity against in human Jurkat cells after 18 hrs by MTT assay. The class given is cell-based. In outline:
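Jurkat cells, maintained in RPMI 1640 with 10% FBS at 37 °C under 5% CO2, were treated at 4 × 10^6 cells per 1 mL serum-free RPMI 1640 with probe (4 µM) at 37 °C for 18 h. Viability was read by MTT assay.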
Background: Tetrazolium dyes change colour on reduction, which living cells bring about.

In data set [5] the target is Carbonic anhydrase 2 (Homo sapiens) (UniProt P00918). The experiment in a line: Binding affinity to human 7-diethylaminocoumarin labelled carbonic anhydrase2 after 48 hrs by SDS-PAGE/fluorescence gel imaging. In outline:
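Purified human CAII (40 µM) was incubated with the Dc-tosyl reagent (80 µM) in 50 mM HEPES, pH 7.2, at 37 °C. Control reactions held EZA (400 µM) or GSH (10 mM). Samples were resolved by SDS-PAGE, read by in-gel fluorescence imaging, then stained with CBB.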

Data set [6] can be described thus: Toxicity in human RBC assessed as hemolysis. The class given is cell-based. As to conditions: erythrocyte.
In data set [7] the target is Carbonic anhydrase 2 (Homo sapiens) (UniProt P00918). Kind of data set: Activity at human carbonic anhydrase2 assessed as hydrolysis of p- nitrophenyl acetate.

The text below walks through data of ChEMBL document CHEMBL1212715, “Ligand-directed tosyl chemistry for protein labeling in vivo” (Nat Chem Biol, 2009).

Each structure is given as a SMILES string. The source made the active and inactive calls. The rule behind the calls is not given here.

Peptidyl-prolyl cis-trans isomerase FKBP1A (Homo sapiens), sequence (P62942 whole entry): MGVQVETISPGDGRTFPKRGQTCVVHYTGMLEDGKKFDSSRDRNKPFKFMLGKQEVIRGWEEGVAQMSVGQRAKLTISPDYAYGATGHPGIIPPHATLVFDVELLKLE

Take `NS(=O)(=O)c1ccc(C(=O)NCCCCCNC(=O)c2cccc(S(=O)(=O)OCCOCCOCCNC(=O)CCCC[C@@H]3SC[C@@H]4NC(=O)N[C@@H]43)c2)cc1`: the outcome in data set [1] and in data set [2] was Active.

Regarding `O=C(CCCC[C@@H]1SC[C@@H]2NC(=O)N[C@@H]21)NCCOCCOCCOS(=O)(=O)c1cccc(C(=O)NCCCCCNC(=O)c2ccccc2)c1`, the outcome in data set [1] and in data set [2] was inactive.

For the molecule `CCC(C)(C)C(=O)C(=O)N1CCCC[C@H]1C(=O)O[C@H](CCc1ccc(OC)c(OC)c1)c1cccc(OCC(=O)NCCNC(=O)c2cccc(S(=O)(=O)OCCOCCOCCNC(=O)CCCC[C@@H]3SC[C@@H]4NC(=O)N[C@@H]43)c2)c1`, the outcome in data set [3] was Active. In addition, the Activity result in data set [4] is given as “Non-toxic”.

As to `CCN(CC)c1ccc2cc(C(=O)NCCOCCOS(=O)(=O)c3cccc(C(=O)NCCCCCNC(=O)c4ccc(S(N)(=O)=O)cc4)c3)c(=O)oc2c1`, the Activity in data set [5] was 75%; in data set [6] it was “Non-toxic”. Moreover, the 1/Km in data set [7] was 2.38 ×10² /M.
